Source: ChEMBL document CHEMBL3272325, “Structure-activity relationships of dimeric Catharanthus alkaloids. 1. Deacetylvinblastine amide (vindesine) sulfate” (J Med Chem, 1978)
Active and inactive are the calls of the source. No cut-off for these calls is given here.

Assays:
B16 [1] = assay: Antitumor activity against mouse B16 cells allografted in B6D2F1 mouse assessed as mean survival time at 0.60 mg/kg/day, ip administered on day 1, 5 and 9 (reference value: 20.0 days); format: functional; settings: route intraperitoneal
Method in brief: (§1)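 Male B6D2F1 mice implanted ip on day 0 with 0.25 mL of a 20% (w/v) B16 melanoma brei. Alkaloid sulfate salts given ip on days 1, 5, 9 or on days 5, 9, 13, groups of 10, against 30 untreated controls. Read-outs: median survival time with range of individual deaths, and percent increase in life span, with survivors counted on day 56.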

B16 [2] = assay: Antitumor activity against mouse B16 cells allografted in B6D2F1 mouse assessed as mean survival time at 1 mg/kg/day, ip administered on day 1, 5 and 9 (reference value: 20.0 days); format: functional; settings: route intraperitoneal; method in brief: as §1
B16 [3] = assay: Antitumor activity against mouse B16 cells allografted in B6D2F1 mouse assessed as mean survival time at 1.67 mg/kg/day, ip administered on day 1, 5 and 9 (reference value: 20.0 days); format: functional; settings: route intraperitoneal; method in brief: as §1
P388 [4] = assay: Antitumor activity against mouse P388 cells allografted in mouse assessed as increase in life span at 0.33 mg/kg/day, ip administered from day 1 to day 9 relative to untreated control; format: functional; settings: route intraperitoneal
Method in brief: (§2)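 P388 ascites implanted ip in mice, 10 animals per group. Sulfate salts given ip either daily on days 1-9 or as a single dose on day 1. Median life span was calculated using all deaths and survivors. Percent increase in life span was taken over untreated controls. The highest nontoxic dose was noted.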

P388 [5] = assay: Antitumor activity against mouse P388 cells allografted in mouse assessed as increase in life span at 0.22 mg/kg/day, ip administered from day 1 to day 9 relative to untreated control; format: functional; settings: route intraperitoneal; method in brief: as §2
P388 [6] = assay: Antitumor activity against mouse P388 cells allografted in mouse assessed as increase in life span at 4 mg/kg/day, ip after 1 day; format: functional; settings: 24 h, route intraperitoneal; method in brief: as §2
P388 [7] = assay: Antitumor activity against mouse P388 cells allografted in mouse assessed as increase in life span at 2.7 mg/kg/day, ip after 1 day; format: functional; settings: 24 h, route intraperitoneal; method in brief: as §2
P388 [8] = assay: Antitumor activity against mouse P388 cells allografted in mouse assessed as increase in life span at 1.8 mg/kg/day, ip after 1 day; format: functional; settings: 24 h, route intraperitoneal; method in brief: as §2
P388 [9] = assay: Antitumor activity against mouse P388 cells allografted in mouse assessed as increase in life span at 1.2 mg/kg/day, ip after 1 day; format: functional; settings: 24 h, route intraperitoneal; method in brief: as §2
[10] = Toxicity in ip dosed mouse allografted with mouse p388 cells administered from day 1 to day 9; format: organism-based; settings: in vivo, read-out: MNTD; method in brief: as §2
[11] = Toxicity in ip dosed mouse allografted with mouse p388 cells after 1 day; format: organism-based; settings: in vivo, read-out: MNTD; method in brief: as §2
B16 [12] = assay: Antitumor activity against mouse B16 cells allografted in B6D2F1 mouse assessed as mean survival time at 0.36 mg/kg/day, ip administered on day 1, 5 and 9 (reference value: 20.0 days); format: functional; settings: route intraperitoneal; method in brief: as §1
B16 [13] = assay: Antitumor activity against mouse B16 cells allografted in B6D2F1 mouse assessed as mean survival time at 0.216 mg/kg/day, ip administered on day 1, 5 and 9 (reference value: 20.0 days); format: functional; settings: route intraperitoneal; method in brief: as §1
B16 [14] = assay: Antitumor activity against mouse B16 cells allografted in B6D2F1 mouse assessed as increase in life span at 1.67 mg/kg/day, ip administered on day 1, 5 and 9 measured for 56 days relative to untreated control; format: functional; settings: route intraperitoneal; method in brief: as §1
B16 [15] = assay: Antitumor activity against mouse B16 cells allografted in B6D2F1 mouse assessed as increase in life span at 1 mg/kg/day, ip administered on day 1, 5 and 9 measured for 56 days relative to untreated control; format: functional; settings: route intraperitoneal; method in brief: as §1
B16 [16] = assay: Antitumor activity against mouse B16 cells allografted in B6D2F1 mouse assessed as increase in life span at 0.60 mg/kg/day, ip administered on day 1, 5 and 9 measured for 56 days relative to untreated control; format: functional; settings: route intraperitoneal; method in brief: as §1
B16 [17] = assay: Antitumor activity against mouse B16 cells allografted in B6D2F1 mouse assessed as increase in life span at 0.36 mg/kg/day, ip administered on day 1, 5 and 9 measured for 56 days relative to untreated control; format: functional; settings: route intraperitoneal; method in brief: as §1
B16 [18] = assay: Antitumor activity against mouse B16 cells allografted in B6D2F1 mouse assessed as increase in life span at 0.216 mg/kg/day, ip administered on day 1, 5 and 9 measured for 56 days relative to untreated control; format: functional; settings: route intraperitoneal; method in brief: as §1
B16 [19] = assay: Antitumor activity against mouse B16 cells allografted in B6D2F1 mouse assessed as mean survival time at 1.67 mg/kg/day, ip administered on day 5, 9 and 13 (reference value: 20.0 days); format: functional; settings: route intraperitoneal; method in brief: as §1
B16 [20] = assay: Antitumor activity against mouse B16 cells allografted in B6D2F1 mouse assessed as mean survival time at 1 mg/kg/day, ip administered on day 5, 9 and 13 (reference value: 20.0 days); format: functional; settings: route intraperitoneal; method in brief: as §1
B16 [21] = assay: Antitumor activity against mouse B16 cells allografted in B6D2F1 mouse assessed as mean survival time at 0.60 mg/kg/day, ip administered on day 5, 9 and 13 (reference value: 20.0 days); format: functional; settings: route intraperitoneal; method in brief: as §1
B16 [22] = assay: Antitumor activity against mouse B16 cells allografted in B6D2F1 mouse assessed as mean survival time at 0.36 mg/kg/day, ip administered on day 5, 9 and 13 (reference value: 20.0 days); format: functional; settings: route intraperitoneal; method in brief: as §1
B16 [23] = assay: Antitumor activity against mouse B16 cells allografted in B6D2F1 mouse assessed as mean survival time at 0.216 mg/kg/day, ip administered on day 5, 9 and 13 (reference value: 20.0 days); format: functional; settings: route intraperitoneal; method in brief: as §1
B16 [24] = assay: Antitumor activity against mouse B16 cells allografted in B6D2F1 mouse assessed as increase in life span at 1.67 mg/kg/day, ip administered on day 5, 9 and 13 measured for 56 days relative to untreated control; format: functional; settings: route intraperitoneal; method in brief: as §1
[25] = Antitumor activity against mouse Ridgeway osteogenic sarcoma cells allografted in mouse at 0.1 to 0.2 mg/kg/day, ip; format: functional; settings: route intraperitoneal
Method in brief: (§3)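 Sulfate salts given ip on days 1-9 against ROS and GLS in mice; tumor growth scored as percent inhibition versus controls (+++ = 75-100%, ++ = 50-75%, ± = under 25%).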

[26] = Antitumor activity against mouse Gardner lymphosarcoma cell allografted in mouse at 0.1 to 0.2 mg/kg/day, ip; format: functional; settings: route intraperitoneal; method in brief: as §3
[27] = Acute toxicity in ip dosed mouse; format: organism-based; settings: in vivo
P388 [28] = assay: Antitumor activity against mouse P388 cells allografted in mouse assessed as survival at 1.8 mg/kg/day after 1 day; format: functional, organism-based
Method in brief: (§4)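 P388 ascites implanted ip in mice; sulfate salts dosed either daily or as a single dose on day 1, 10 animals per group. Survivors per total were recorded, median life span was calculated using all deaths and survivors, and percent increase of life span was reported.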

[29] = Antitumor activity against mouse P1534(J) cells allografted in mouse assessed as tumor growth inhibition at 0.25 mg/kg/day, ip administered from day 1 to day 9 relative to unreated control; format: functional; settings: P1534J, route intraperitoneal, read-out: TGI
Method in brief: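 P1534(J) leukemia implanted subcutaneously in mice; sulfate salts given ip on days 1-9. Read-out is percent inhibition of tumor growth versus untreated controls.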

[30] = Toxicity in ip dosed mouse allografted with mouse P1534(J) cells administered from day 1 to day 9; format: organism-based; settings: in vivo, read-out: MNTD
Method in brief: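 P1534(J) leukemia implanted subcutaneously in mice. Sulfate salts given ip daily on days 1-9. Read-out was percent inhibition of tumor growth relative to untreated controls. The highest nontoxic dose was recorded.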

P388 [31] = assay: Antitumor activity against mouse P388 cells allografted in mouse assessed as survival at 1.2 mg/kg/day after 1 day; format: functional, organism-based; method in brief: as §4
B16 [32] = assay: Antitumor activity against mouse B16 cells allografted in B6D2F1 mouse assessed as increase in life span at 1 mg/kg/day, ip administered on day 5, 9 and 13 measured for 56 days relative to untreated control; format: functional; settings: route intraperitoneal; method in brief: as §1
B16 [33] = assay: Antitumor activity against mouse B16 cells allografted in B6D2F1 mouse assessed as increase in life span at 0.60 mg/kg/day, ip administered on day 5, 9 and 13 measured for 56 days relative to untreated control; format: functional; settings: route intraperitoneal; method in brief: as §1
B16 [34] = assay: Antitumor activity against mouse B16 cells allografted in B6D2F1 mouse assessed as increase in life span at 0.36 mg/kg/day, ip administered on day 5, 9 and 13 measured for 56 days relative to untreated control; format: functional; settings: route intraperitoneal; method in brief: as §1
B16 [35] = assay: Antitumor activity against mouse B16 cells allografted in B6D2F1 mouse assessed as increase in life span at 0.216 mg/kg/day, ip administered on day 5, 9 and 13 measured for 56 days relative to untreated control; format: functional; settings: route intraperitoneal; method in brief: as §1
[36] = Acute toxicity in rat; format: organism-based; settings: in vivo
Gallus gallus = assay: Neurotoxicity in iv dosed chicken assessed as neuromuscular disturbance by measuring loss of balance; format: organism-based; settings: in vivo
Rhesus monkey [37] = assay: Neurotoxicity in iv dosed monkey assessed as peripheral neuropathy; format: toxicity, organism-based, Macaca mulatta; settings: in vivo
P388 [38] = assay: Antitumor activity against mouse P388 cells allografted in mouse assessed as survival at 0.22 mg/kg/day administered from day 1 to day 9; format: functional, organism-based; method in brief: as §4
Rhesus monkey [39] = assay: Neurotoxicity in iv dosed monkey assessed as peripheral neuropathy; settings: in vivo

Compound `CC[C@]1(O)C[C@H]2CN(CCc3c([nH]c4ccccc34)[C@@](C(=O)OC)(c3cc4c(cc3OC)N(C=O)[C@H]3[C@@](O)(C(=O)OC)[C@H](OC(C)=O)[C@]5(CC)C=CCN6CC[C@]43[C@@H]65)C2)C1.O=S(=O)(O)O` [VINCRISTINE SULFATE] has an MST (B16 [1]) of 30.5 days, an MST (B16 [2]) of 32.5 days and an MST (B16 [3]) of 35 days. For the same compound, the ILS at 0.33 mg/kg/day (P388 [4]) was 181%, the ILS at 0.22 mg/kg/day (P388 [5]) was 131% and the ILS at 4 mg/kg/day (P388 [6]) was 118%. For the same compound, the ILS at 2.7 mg/kg/day (P388 [7]) was 100%, the ILS at 1.8 mg/kg/day (P388 [8]) was 81% and the ILS at 1.2 mg/kg/day (P388 [9]) was 68%. It also gave an MTD [10] of 0.33 mg/kg/day, an MTD at 24 h [11] of 4 mg/kg/day and an MST (B16 [12]) of 26 days. The MST (B16 [13]) was 24 days, the ILS at 1.67 mg/kg/day (B16 [14]) was 75% and the ILS at 1 mg/kg/day (B16 [15]) was 62%. The ILS at 0.6 mg/kg/day (B16 [16]) was 52%, the ILS at 0.36 mg/kg/day (B16 [17]) was 30% and the ILS at 0.216 mg/kg/day (B16 [18]) was 20%. It also gave an MST (B16 [19]) of 26 days, an MST (B16 [20]) of 29.5 days and an MST (B16 [21]) of 24.5 days. For the same compound, the MST (B16 [22]) was 24 days, the MST (B16 [23]) was 24.5 days and the ILS at 1.67 mg/kg/day (B16 [24]) was 30%. For the same compound, the TGI [25] was 75%, the TGI [26] was 75% and the LD50 [27] was 2.1 mg/kg. For the same compound, the Activity (P388 [28]) was “inactive”, the inhibition in vivo at 0.25 mg/kg/day [29] was 77% and the MTD [30] was 0.25 mg/kg/day. For the same compound, the Activity (P388 [31]) was “inactive”, the ILS at 1 mg/kg/day (B16 [32]) was 48% and the ILS at 0.6 mg/kg/day (B16 [33]) was 22%. It also gave an ILS at 0.36 mg/kg/day (B16 [34]) of 20%, an ILS at 0.216 mg/kg/day (B16 [35]) of 22% and an LD50 [36] of 1 mg/kg. For the same compound, the Activity (Gallus gallus) was “Toxic”, the Activity (Rhesus monkey [37]) was “Toxic” and the Activity (P388 [38]) was “inactive”. The Activity (Rhesus monkey [39]) was “Toxic”.
